Measured values reported in ChEMBL document CHEMBL4020842, “Discovery of N1-(4-((7-Cyclopentyl-6-(dimethylcarbamoyl)-7 H-pyrrolo[2,3- d]pyrimidin-2-yl)amino)phenyl)- N8-hydroxyoctanediamide as a Novel Inhibitor Targeting Cyclin-dependent Kinase 4/9 (CDK4/9) and Histone Deacetlyase1 (HDAC1) against Malignant Cancer” (J Med Chem, 2018).
pIC50: −log10 of the molar value. Values after ≈ are worked out from the molar mass of the structure shown. Active and inactive are the calls of the source. The rule behind the calls is not given here.

Tests used:
Hep 3B2 [1] = test: Cell cycle arrest in human Hep3B cells assessed as decrease in S-phase at 625 nM after 24 hrs by propidium iodide staining based flow cytometry; format: functional
Method in brief: (§1)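 Cells were exposed for 24 h to a range of concentrations (625 nM, 2.5 and 10 µM), with DMSO vehicle as control. They were then stained with propidium iodide and analysed by flow cytometry to obtain the percentages of cells in G0/G1, S and G2 phases.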

MDA-MB-231 [2] = test: Downregulation of Cyclin-D1 protein expression in human MDA-MB-231 cells after 48 hrs by Western blot method; format: functional, cell-based
Method in brief: (§2)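 Treated cells were lysed and CDK4 and cyclin D1 protein levels were assessed by Western blot.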

[3] = molecular target: Vascular endothelial growth factor receptor 3 (Homo sapiens, UniProt P35916); test: Inhibition of recombinant human N-terminal GST-tagged FLT4 (800-end residues) expressed in baculovirus infected sf21 cells
Vascular endothelial growth factor receptor 3, sequence (P35916 whole entry): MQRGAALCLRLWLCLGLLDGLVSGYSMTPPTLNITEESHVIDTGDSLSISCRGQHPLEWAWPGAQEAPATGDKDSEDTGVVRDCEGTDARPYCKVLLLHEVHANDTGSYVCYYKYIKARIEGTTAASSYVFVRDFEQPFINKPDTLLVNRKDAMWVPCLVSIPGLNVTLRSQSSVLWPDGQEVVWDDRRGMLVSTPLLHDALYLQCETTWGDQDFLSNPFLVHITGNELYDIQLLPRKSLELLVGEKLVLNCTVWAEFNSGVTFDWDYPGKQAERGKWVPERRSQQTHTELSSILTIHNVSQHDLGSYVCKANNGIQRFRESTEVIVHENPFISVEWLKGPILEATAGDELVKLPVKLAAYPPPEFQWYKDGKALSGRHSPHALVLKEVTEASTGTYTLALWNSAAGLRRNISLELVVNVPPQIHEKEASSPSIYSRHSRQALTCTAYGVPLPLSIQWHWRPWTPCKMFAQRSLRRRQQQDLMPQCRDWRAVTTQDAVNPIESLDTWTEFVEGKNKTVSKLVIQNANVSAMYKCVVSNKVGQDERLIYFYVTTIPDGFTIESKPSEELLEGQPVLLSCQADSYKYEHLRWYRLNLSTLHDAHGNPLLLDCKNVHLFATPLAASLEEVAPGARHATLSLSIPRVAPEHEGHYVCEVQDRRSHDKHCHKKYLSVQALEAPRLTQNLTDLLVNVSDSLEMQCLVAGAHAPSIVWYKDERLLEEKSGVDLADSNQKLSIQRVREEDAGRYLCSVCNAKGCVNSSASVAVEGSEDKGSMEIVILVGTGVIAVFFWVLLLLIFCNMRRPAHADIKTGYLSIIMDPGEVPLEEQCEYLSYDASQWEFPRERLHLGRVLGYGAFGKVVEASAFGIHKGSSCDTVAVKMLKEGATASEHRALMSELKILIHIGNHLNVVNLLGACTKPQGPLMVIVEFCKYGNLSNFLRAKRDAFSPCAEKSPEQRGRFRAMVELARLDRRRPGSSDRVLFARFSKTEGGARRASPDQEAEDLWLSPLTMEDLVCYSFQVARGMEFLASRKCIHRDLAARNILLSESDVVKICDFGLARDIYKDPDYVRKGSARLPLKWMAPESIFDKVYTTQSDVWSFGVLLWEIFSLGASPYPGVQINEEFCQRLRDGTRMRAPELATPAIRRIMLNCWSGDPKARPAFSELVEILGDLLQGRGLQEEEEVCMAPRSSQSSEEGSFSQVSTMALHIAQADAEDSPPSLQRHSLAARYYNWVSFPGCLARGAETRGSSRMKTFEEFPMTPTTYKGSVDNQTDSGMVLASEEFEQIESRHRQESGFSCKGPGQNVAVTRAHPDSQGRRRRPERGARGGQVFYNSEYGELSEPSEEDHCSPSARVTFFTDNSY

T47D [4] = test: Induction of apoptosis in human T47D cells assessed as caspase-3 cleavage after 48 hrs by Western blot method; format: functional, cell-based
Method in brief: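 Cells were treated with or without test agent, alongside a control, for 48h. They were then lysed and analysed by Western blot for Bcl-2 protein and cleaved caspase 3.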

MDA-MB-231 [5] = test: Induction of apoptosis in human MDA-MB-231 cells assessed as necrotic cells at 1 uM after 48 hrs by annexin V-FITC/propidium iodide staining based flow cytometry (reference value: […]); format: functional
[6] = Aqueous solubility in water at 1 mg using methanesulfonic acid formulation sonicated for 24 hrs and incubated under unstirred condition for 24 hrs by HPLC method; format: physicochemical
HepG2 [7] = test: Downregulation of Cyclin-D1 protein expression in human HepG2 cells after 48 hrs by Western blot method; format: functional, cell-based; method in brief: as §2
4T1 [8] = test: Antitumor activity against mouse Fluc-labeled 4T1 cells implanted in Balb/c mouse assessed as tumor growth inhibition administered ip daily for 18 days measured after 8 to 25 days by bioluminescence assay; format: functional, organism-based
Method in brief: (§3)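 Luciferase (Fluc) reporter introduced into 4T1 cells by lentiviral transduction. Cells implanted orthotopically into mammary fat pads of female BALB/c mice aged 6–8 weeks. Once tumours averaged 100 mm3, dosing was daily by IP injection. Bioluminescence imaging was done at days 8 and 25 to reflect viable tumour cell number. Tumour weight was recorded at study end.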

NCI-H460 [9] = test: Induction of apoptosis in human NCI-H460 cells assessed as live cells at 1 uM after 48 hrs by annexin V-FITC/propidium iodide staining based flow cytometry (reference value: 97.3%); format: functional
CDK4/CDK9 (Homo sapiens) [10] = molecular target: T1, CDK4/CDK9 (Homo sapiens) (UniProt P11802+P50750); test: Inhibition of CDK4/CDK9 in human MDA-MB-231 cells assessed as reduction in Rb phosphorylation at Ser807/811 residues at 1 uM after 48 hrs by Western blot method; format: cell-based
T1 sequence (P11802 whole entry, looked up): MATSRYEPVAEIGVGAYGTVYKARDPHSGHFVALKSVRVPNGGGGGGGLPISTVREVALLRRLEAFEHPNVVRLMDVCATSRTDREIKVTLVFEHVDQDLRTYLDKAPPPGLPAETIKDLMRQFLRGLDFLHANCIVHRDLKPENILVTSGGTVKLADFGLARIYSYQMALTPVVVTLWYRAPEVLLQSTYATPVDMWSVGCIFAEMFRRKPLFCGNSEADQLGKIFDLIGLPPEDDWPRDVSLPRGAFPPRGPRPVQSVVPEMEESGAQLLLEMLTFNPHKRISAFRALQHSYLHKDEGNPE
T1 sequence (P50750 whole entry, looked up): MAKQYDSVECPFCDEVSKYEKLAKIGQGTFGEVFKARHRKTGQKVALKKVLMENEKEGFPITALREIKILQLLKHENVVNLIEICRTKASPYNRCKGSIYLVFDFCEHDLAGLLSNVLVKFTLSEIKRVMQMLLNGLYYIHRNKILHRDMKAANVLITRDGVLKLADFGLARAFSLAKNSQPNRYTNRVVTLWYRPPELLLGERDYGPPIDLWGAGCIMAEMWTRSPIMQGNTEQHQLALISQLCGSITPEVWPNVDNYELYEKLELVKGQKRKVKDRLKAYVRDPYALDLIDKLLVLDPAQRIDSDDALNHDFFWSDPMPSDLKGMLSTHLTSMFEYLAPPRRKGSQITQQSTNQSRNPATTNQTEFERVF

4T1 [11] = test: Antitumor activity against mouse Fluc-labeled 4T1 cells implanted in Balb/c mouse assessed as reduction in tumor weight at 90 mg/kg, ip administered daily for 18 days measured after 8 to 25 days; format: functional, organism-based; method in brief: as §3
A549 [12] = test: Induction of apoptosis in human A549 cells assessed as early apoptotic cells at 5 uM after 48 hrs by annexin V-FITC/propidium iodide staining based flow cytometry (reference value: 0.41%); format: functional
[13] = Lipophilicity, log P of the compound by HPLC based shake flask method; format: physicochemical
A549 [14] = test: Induction of apoptosis in human A549 cells assessed as necrotic cells at 10 uM after 48 hrs by annexin V-FITC/propidium iodide staining based flow cytometry (reference value: […]%); format: functional
NCI-H460 [15] = test: Induction of apoptosis in human NCI-H460 cells assessed as early apoptotic cells at 1 uM after 48 hrs by annexin V-FITC/propidium iodide staining based flow cytometry (reference value: 0.11%); format: functional
A549 [16] = test: Downregulation of CDK4 protein expression in human A549 cells after 48 hrs by Western blot method; format: functional, cell-based
A549 [17] = test: Induction of apoptosis in human A549 cells assessed as live cells at 5 uM after 48 hrs by annexin V-FITC/propidium iodide staining based flow cytometry (reference value: 92.7%); format: functional
[18] = MRT (0 to infinity) in Sprague-Dawley rat at 20 mg/kg, iv administered as single dose by HPLC analysis; format: ADME, organism-based; settings: in vivo
Hep 3B2 [19] = test: Downregulation of Cyclin-D1 protein expression in human Hep3B cells after 48 hrs by Western blot method; format: functional, cell-based; method in brief: as §2
CDK4/CDK9 (Homo sapiens) [20] = molecular target: T1, CDK4/CDK9 (Homo sapiens); test: Inhibition of CDK4/CDK9 in human HepG2 cells assessed as reduction in Rb phosphorylation at Ser807/811 residues at 1 uM after 48 hrs by Western blot method; format: cell-based
A549 [21] = test: Induction of apoptosis in human A549 cells assessed as late apoptotic cells at 5 uM after 48 hrs by annexin V-FITC/propidium iodide staining based flow cytometry (reference value: 0.88%); format: functional
Histone deacetylase 1 = Histone deacetylase 1 (Homo sapiens, UniProt Q13547); test: Inhibition of HDAC1 in human T47D cells assessed as increase in acetylated-histone H3 level at 1 to 5 uM after 48 hrs by Western blot method; format: cell-based
Histone deacetylase 1, sequence (Q13547 whole entry): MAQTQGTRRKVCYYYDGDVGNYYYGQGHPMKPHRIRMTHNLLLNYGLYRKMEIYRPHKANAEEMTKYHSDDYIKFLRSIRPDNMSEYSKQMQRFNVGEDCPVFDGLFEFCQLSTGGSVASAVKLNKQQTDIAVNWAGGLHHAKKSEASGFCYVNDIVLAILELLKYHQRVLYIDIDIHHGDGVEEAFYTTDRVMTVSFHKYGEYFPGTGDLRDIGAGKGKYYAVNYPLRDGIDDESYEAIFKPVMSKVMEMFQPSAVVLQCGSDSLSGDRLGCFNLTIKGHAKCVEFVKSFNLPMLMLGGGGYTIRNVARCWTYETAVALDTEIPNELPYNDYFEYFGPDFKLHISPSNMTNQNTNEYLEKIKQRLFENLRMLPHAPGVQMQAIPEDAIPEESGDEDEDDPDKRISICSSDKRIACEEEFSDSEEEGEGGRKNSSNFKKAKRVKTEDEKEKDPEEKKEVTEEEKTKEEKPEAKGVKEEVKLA

HepG2 [22] = test: Cytotoxicity against human HepG2 cells assessed as reduction in cell viability after 72 hrs by CCK8 assay; format: functional, cell-based; settings: HepG2, 72 h
[23] = Half life in Sprague-Dawley rat at 20 mg/kg, ip administered as single dose by HPLC analysis; format: ADME, organism-based; settings: in vivo
Hep 3B2 [24] = test: Induction of apoptosis in human Hep3B cells assessed as late apoptotic cells at 10 uM after 48 hrs by annexin V-FITC/propidium iodide staining based flow cytometry (reference value: 5.25%); format: functional
NCI-H460 [25] = test: Downregulation of CDK4 protein expression in human NCI-H460 cells after 48 hrs by Western blot method; format: functional, cell-based; method in brief: as §2
CDK4/Cyclin D3 = CDK4/Cyclin D3 (Homo sapiens, UniProt P11802); test: Inhibition of recombinant human full length N-terminal GST-tagged CDK4/Cyclin-D3 co-expressed in baculovirus infected sf21 cells using Rb substrate in presence of [gamma33P]ATP after 10 mins by scintillation counting method
CDK4/Cyclin D3, sequence (P11802 whole entry): as the sequence (P11802 whole entry, looked up) above
CDK4/Cyclin D3, sequence (P30281 whole entry, further chain): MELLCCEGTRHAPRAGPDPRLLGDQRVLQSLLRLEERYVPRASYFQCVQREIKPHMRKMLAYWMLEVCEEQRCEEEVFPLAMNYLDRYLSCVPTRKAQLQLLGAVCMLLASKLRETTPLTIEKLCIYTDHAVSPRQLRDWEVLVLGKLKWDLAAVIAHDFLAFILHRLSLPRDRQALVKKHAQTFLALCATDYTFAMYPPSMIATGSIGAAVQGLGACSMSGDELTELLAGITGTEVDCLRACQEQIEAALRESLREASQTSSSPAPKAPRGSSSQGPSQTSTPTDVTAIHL

NCI-H460 [26] = test: Cell cycle arrest in human NCI-H460 cells assessed as accumulation at G0/G1 phase at 625 nM after 24 hrs by propidium iodide staining based flow cytometry; format: functional; method in brief: as §1
[27] = molecular target: Serine/threonine-protein kinase TAO2 (Homo sapiens, UniProt Q9UL54); test: Inhibition of recombinant human N-terminal His6-tagged TAO2 expressed in sf21 cells
Serine/threonine-protein kinase TAO2, sequence (Q9UL54 whole entry): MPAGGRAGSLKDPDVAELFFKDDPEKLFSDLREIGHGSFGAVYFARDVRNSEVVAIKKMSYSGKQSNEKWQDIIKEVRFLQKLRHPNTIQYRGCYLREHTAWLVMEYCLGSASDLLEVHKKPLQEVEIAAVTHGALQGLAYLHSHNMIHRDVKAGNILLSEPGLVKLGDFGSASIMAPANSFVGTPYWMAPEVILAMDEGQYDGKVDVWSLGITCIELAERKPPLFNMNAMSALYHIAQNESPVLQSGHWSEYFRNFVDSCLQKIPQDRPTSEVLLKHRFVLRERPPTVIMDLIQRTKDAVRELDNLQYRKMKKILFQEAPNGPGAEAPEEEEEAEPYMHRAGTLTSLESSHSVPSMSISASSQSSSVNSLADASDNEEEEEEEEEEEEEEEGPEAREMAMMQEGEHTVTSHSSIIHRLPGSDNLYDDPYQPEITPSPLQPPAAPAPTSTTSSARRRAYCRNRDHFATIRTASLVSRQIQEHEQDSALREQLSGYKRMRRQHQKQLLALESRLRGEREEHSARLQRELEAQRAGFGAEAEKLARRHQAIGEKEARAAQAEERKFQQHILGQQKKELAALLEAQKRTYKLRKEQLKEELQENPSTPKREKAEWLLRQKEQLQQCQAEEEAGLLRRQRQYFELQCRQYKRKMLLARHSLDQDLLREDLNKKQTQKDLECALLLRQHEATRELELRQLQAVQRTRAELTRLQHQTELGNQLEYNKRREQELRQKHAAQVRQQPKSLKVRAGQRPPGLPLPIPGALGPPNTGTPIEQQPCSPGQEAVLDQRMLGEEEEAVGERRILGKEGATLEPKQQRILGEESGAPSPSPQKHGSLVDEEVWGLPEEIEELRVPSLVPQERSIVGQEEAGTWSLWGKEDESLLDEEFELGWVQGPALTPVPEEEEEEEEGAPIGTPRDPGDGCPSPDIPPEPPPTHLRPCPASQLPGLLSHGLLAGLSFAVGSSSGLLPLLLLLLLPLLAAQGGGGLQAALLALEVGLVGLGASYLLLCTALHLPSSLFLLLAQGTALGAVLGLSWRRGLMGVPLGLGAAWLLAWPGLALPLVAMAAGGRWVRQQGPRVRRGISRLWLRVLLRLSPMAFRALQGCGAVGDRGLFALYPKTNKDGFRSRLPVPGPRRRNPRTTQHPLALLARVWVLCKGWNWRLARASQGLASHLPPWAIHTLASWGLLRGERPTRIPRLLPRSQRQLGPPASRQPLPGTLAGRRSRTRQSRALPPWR

T47D [28] = test: Induction of apoptosis in human T47D cells assessed as necrotic cells at 10 uM after 48 hrs by annexin V-FITC/propidium iodide staining based flow cytometry (reference value: 0.8%); format: functional
[29] = Tmax in Sprague-Dawley rat at 20 mg/kg, po administered as single dose by HPLC analysis; format: ADME, organism-based; settings: in vivo
4T1 [30] = test: Antitumor activity against mouse Fluc-labeled 4T1 cells implanted in Balb/c mouse assessed as tumor growth inhibition at 90 mg/kg, po administered daily via gavage for 18 days by bioluminescence assay relative to control; format: functional; settings: 4T1, po, 432 h, read-out: TGI
Method in brief: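 Fluc-labelled 4T1 cells (lentiviral transduction) were implanted orthotopically into the mammary fat pads of female BALB/c mice aged 6–8 weeks. Treatment started once tumours averaged 100 mm3, given daily by oral gavage. Tumour burden was followed by bioluminescence imaging of Fluc reporter expression.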

In the case of `CN(C)C(=O)c1cc2cnc(Nc3ccc(NC(=O)CCCCCCC(=O)NO)cc3)nc2n1C1CCCC1`, the Activity (Hep 3B2 [1]) was “Active”, the Activity (MDA-MB-231 [2]) was “Dose-dependent effect” and the pIC50 [3] was 7.37. The Activity (T47D [4]) was “Active”, the Activity (MDA-MB-231 [5]) was 1.65% and the solubility at 24 h [6] was 526 µg/mL (≈ 982 µM). The Activity (HepG2 [7]) was “Dose-dependent effect”, the TGI (4T1 [8]) was “Dose-dependent effect” and the Activity (NCI-H460 [9]) was 97%. For the same molecule, the inhibition (CDK4/CDK9 (Homo sapiens) [10]) was “Active”, the Activity (4T1 [11]) was “Active” and the Activity (A549 [12]) was 2.41%. For the same molecule, the logP [13] was 2.62, the Activity (A549 [14]) was 6.38% and the Activity (NCI-H460 [15]) was 0.28%. The Activity (A549 [16]) was “Dose-dependent effect”, the Activity (A549 [17]) was 80.5% and the MRT inf [18] was 14.1 h. For the same molecule, the Activity (Hep 3B2 [19]) was “Dose-dependent effect”, the inhibition (CDK4/CDK9 (Homo sapiens) [20]) was “Active” and the Activity (A549 [21]) was 13%. For the same molecule, the inhibition (Histone deacetylase 1) was “Active”, the pIC50 (HepG2 [22]) was 5.47 and the half-life [23] was 579 min. The Activity (Hep 3B2 [24]) was 15%, the Activity (NCI-H460 [25]) was “Dose-dependent effect” and the pIC50 (CDK4/Cyclin D3) was 8.06. For the same molecule, the Activity (NCI-H460 [26]) was “Active”, the pIC50 [27] was 7.08 and the Activity (T47D [28]) was 2.62%. For the same molecule, the Tmax [29] was 1.8 h and the inhibition in vivo at 90 mg/kg (4T1 [30]) was 70.3%.
